The sample as a whole holds a higher share of hits than the screen did.
IDH1 R132H inh: blocks human IDH1 R132H reductase activity; diaphorase/resazurin fluorescence, 60 min; 0.18% of 70,000 active; inhibition, % at 10 µM; O75874; AID 624101; in the data active = inhibition above about 34%; inconclusive = no clear call, values can overlap the other calls; inactive = below about 11%;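 also: 0% = DMSO and 100% = no enzyme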
Target sequence (O75874 whole entry R132H): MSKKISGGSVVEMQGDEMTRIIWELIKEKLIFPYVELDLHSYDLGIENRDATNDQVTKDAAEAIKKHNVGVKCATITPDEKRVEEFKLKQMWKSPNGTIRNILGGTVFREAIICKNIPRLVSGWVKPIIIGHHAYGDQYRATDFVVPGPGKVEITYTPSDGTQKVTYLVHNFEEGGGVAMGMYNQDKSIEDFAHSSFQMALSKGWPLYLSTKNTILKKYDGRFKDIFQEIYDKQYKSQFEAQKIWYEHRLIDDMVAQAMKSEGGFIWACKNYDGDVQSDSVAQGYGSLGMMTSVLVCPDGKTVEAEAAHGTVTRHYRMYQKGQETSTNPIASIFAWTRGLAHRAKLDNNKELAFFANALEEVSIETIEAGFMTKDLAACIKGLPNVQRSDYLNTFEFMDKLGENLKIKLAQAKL
T cruzi growth-1: T. cruzi proliferation inhibition; T. cruzi beta-gal in NIH3T3, GalScreen luminescence, 90 h; inhibition, % at 8.34 µM; 5.9% of 77,000 active; AID 624255;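 active = mean inhibition above about 93%, with at least 55% of replicates each passing it, limit read from the data, passing the limit was not always enough; inconclusive = only one of those two conditions holds; inactive = neither condition holds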
KDM4C inh: inhibitors of human demethylase GASC-1 KDM4C. Q9H3R0. GST-KDM4C 2-372, H3K9me3 peptide, LANCE TR-FRET. inhibition, % at 12.5 µM. 0.15% of 96,000 active;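 active = mean replicate inhibition above about 25%, with at least 55% of replicates also reaching it, limit read from the data, passing the limit was not always enough; inconclusive = only one of those two conditions met; inactive = neither condition met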
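Material: GST-tagged GASC-1 (JMJD2C) catalytic fragment, aa 2-372 / Quantity: enzyme final amount 10 nM / Medium: HEPES buffer, pH 7.5, plus ascorbate / Doses: one test concentration per compound / Incubation: 30 min reaction, 60 min detection, RT / Measured by: LANCE TR-FRET / Read-out: inhibition from TR-FRET ratio decrease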
T cruzi growth-2: inhibitors of T. cruzi proliferation. 72% of 5,600 active. T. cruzi beta-gal in NIH3T3, GalScreen luminescence, 90 h. shares compounds with T cruzi growth-1. inhibition, % at 8.35 µM;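 active = mean replicate inhibition above about 95% and at least 55% of replicates individually reaching it, limit read from the data; inconclusive = only one of the two criteria is met; inactive = neither criterion is met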
T cruzi growth-3: blocks T. cruzi growth in NIH3T3 host cells. inhibition, % at 2.09 µM. 21% of 5,600 active. AID 651740. shares compounds with T cruzi growth-1. T. cruzi beta-gal in NIH3T3, GalScreen luminescence, 90 h;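 active = mean inhibition above about 95%, with at least 55% of replicates also reaching it, limit read from the data; inconclusive = meets just one of the two conditions; inactive = meets neither condition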;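 also: plate controls were neutral control median for no effect and positive control median for full effect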
NIH3T3 tox: cytotoxicity in mouse NIH/3T3 fibroblasts; cytotoxicity (signal decrease), % at 8.35 µM; shares compounds with T cruzi growth-1; 14% of 5,600 active; NIH/3T3 viability, CellTiter-Glo ATP luminescence, 90 h;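 active = mean signal decrease across replicates above about 35% based on untreated-well scatter, with enough replicates individually passing, limit read from the data; inconclusive = no rule stated though some were filed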;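 also: 0% = median of neutral control wells and 100% = median of positive control wells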
3T3 cytotox 2: cytotoxicity in mouse NIH/3T3 fibroblasts | inhibition, % at 24.9 µM | 56% of 5,600 active | shares compounds with T cruzi growth-1 | NIH/3T3 viability, CellTiter-Glo ATP luminescence, 90 h | AID 651744;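 active = mean loss of cell viability signal at or above a set limit, and enough replicates individually reaching it; inconclusive = meets only the mean limit or only the replicate share; inactive = meets neither condition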;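 also: 0% = median of neutral control wells and 100% = median of positive control wells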
* marks the source's active call; other numbers are inactive results; u = inconclusive; x = not tested or not shown.

SMILES	IDH1 R132H inh	T cruzi growth-1	KDM4C inh	T cruzi growth-2	T cruzi growth-3	NIH3T3 tox	3T3 cytotox 2
CC=Cc1ccc2n(c1=O)C[C@@H]1[C@@H](CO)[C@H](C(=O)NCC)N(C(=O)c3cccnc3)[C@H]21 (mixture of isomers)	x	-22.7	0.8	x	x	x	x
OC[C@@H]1Nc2ccc(C#Cc3ccc(F)cc3)cc2[C@@H]2[C@H]1CCN2Cc1ccc2c(c1)OCO2	x	133.7*	-0.4	103.1*	107.3*	38.1*	103.3*
CNC[C@H]1Oc2cc(C#Cc3ccc(OC)cc3)ccc2S(=O)(=O)N([C@@H](C)CO)C[C@@H]1C	-0.7	108.6*	-3.7	103.5*	94.3	-3.6	104.7*
CCCC#Cc1ccc([C@@H]2[C@H](C#N)N(C(=O)C3CCCC3)[C@H]2CO)cc1	x	99.3*	2.8	97.9*	106.4*	25.8	78.1*
CC(C)C#Cc1ccc2c(c1)O[C@H](CN(C)Cc1ccccc1)[C@@H](C)CN([C@H](C)CO)S2(=O)=O	0.0	3.5	-1.0	x	x	x	x
COc1ccc(-c2ccc([C@@H]3[C@@H](CO)N4CCCCN(C(=O)c5ccc(F)cc5)C[C@@H]34)cc2)cc1	x	67.0	0.9	x	x	x	x
CC(C)C#Cc1ccc2c(c1)O[C@@H](CN(C)Cc1ccccc1)[C@@H](C)CN([C@@H](C)CO)S2(=O)=O	-1.4	105.5*	0.4	101.1*	94.9	21.5	103.3*
CCCNC(=O)N(C)C[C@@H]1Oc2cc(-c3ccccc3F)ccc2S(=O)(=O)N([C@@H](C)CO)C[C@H]1C	0.0	x	-0.1	x	x	x	x
C[C@H]1CN([C@@H](C)CO)S(=O)(=O)c2ccc(C#CC3CC3)cc2O[C@H]1CN(C)C(=O)Cc1ccncc1	14.8	90.3	1.4	x	x	x	x
C[C@@H]1CCCCO[C@H](CN(C)S(=O)(=O)c2cccs2)[C@H](C)CN([C@H](C)CO)C(=O)c2cc(NC(=O)Nc3ccc(F)cc3)ccc2O1	x	u	-4.1	112.7*	99.9*	-16.2	11.5
COc1ccc(Cl)cc1N(CC(=O)Nc1ccc(Br)cc1F)S(C)(=O)=O	0.3	x	x	x	x	x	x
Cc1ccccc1S(=O)(=O)N1CCCCN2[C@H](C1)[C@@H](c1ccc(-c3cccnc3)cc1)[C@@H]2CO	x	85.5	-3.9	x	x	x	x
O=C(C1CC1)N1CCCCN2[C@@H](CO)[C@@H](c3ccc(C#CC4(O)CCCC4)cc3)[C@@H]2C1	x	13.6	x	x	x	x	x
COc1ccc(S(=O)(=O)Nc2ccc3c(c2)C(=O)N([C@H](C)CO)C[C@@H](C)[C@@H](CN(C)S(=O)(=O)c2ccc(Cl)cc2)OCCCC[C@H](C)O3)cc1	-0.3	99.5*	3.8	101.8*	u	-31.5	0.6
C[C@@H]1CN([C@@H](C)CO)C(=O)Cc2cc(NC(=O)C3CC3)ccc2O[C@H]1CN(C)S(=O)(=O)c1cccs1	-7.2	21.6	0.2	x	x	x	x
COc1ccc(-c2ccc([C@H]3[C@@H](CO)N4CCCCN(C(=O)c5ccc6c(c5)OCO6)C[C@H]34)cc2)cc1	x	100.8*	-2.9	103.7*	66.4	48.9*	103.6*
CCCN1[C@@H]2c3ccc(-c4ccccc4F)c(=O)n3C[C@@H]2[C@@H](CO)[C@@H]1C(=O)N1CCN(C)CC1	x	-55.6	-0.2	x	x	x	x
Cc1ccc(NC(=O)COc2ccccc2)c(NC(=O)c2ccccc2I)c1	-0.2	x	x	x	x	x	x
CNC(=O)C[C@H]1CC[C@H]2[C@@H](COc3ccc(NC(=O)Nc4ccccc4F)cc3C(=O)N2C)O1	x	24.1	-0.4	x	x	x	x
OC[C@H]1[C@H](c2ccc(C3=CCCC3)cc2)[C@H]2CN(CCC(F)(F)F)CCCCN21	x	73.6	x	x	x	x	x
C[C@H](CO)N1C[C@H](C)[C@@H](CN(C)C(=O)Nc2ccc3c(c2)OCO3)Oc2cc(C#Cc3cccnc3)ccc2S1(=O)=O	x	93.0	-1.7	x	x	x	x
C[C@@H]1CN([C@@H](C)CO)S(=O)(=O)c2ccc(C#CC3CC3)cc2O[C@H]1CN(C)CC1CCOCC1	-0.1	109.2*	0.4	90.4	76.5	64.6*	89.1*
CC(=O)O[C@@]1(C)C[C@@H](O)[C@@H]2C=CO[C@@H](O[C@@H]3O[C@H](CO)[C@@H](O)[C@H](O)[C@H]3O)[C@@H]21	1.9	x	x	x	x	x	x
